One experiment has as its target T1, Sortase A (Staphylococcus aureus, UniProt Q9S446).
T1 sequence (Q9S446 whole entry): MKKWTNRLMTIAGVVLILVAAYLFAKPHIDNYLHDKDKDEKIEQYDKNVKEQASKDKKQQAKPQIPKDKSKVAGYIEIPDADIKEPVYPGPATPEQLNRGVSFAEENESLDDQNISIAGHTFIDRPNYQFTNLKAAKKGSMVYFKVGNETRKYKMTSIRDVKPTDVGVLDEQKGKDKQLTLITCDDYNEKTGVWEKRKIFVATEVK
As to the kind of experiment: Inhibition of 6-His tagged Staphylococcus aureus recombinant sortase delta N24 expressed in Escherichia coli BL21 (DE3). An outline of the steps:
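N-terminally His6-tagged SrtA lacking residues 1-24, Ni-chelate purified. 1 μM enzyme pre-incubated with inhibitor 30 min at 37°C, then 2 mM Abz-LPETG-Dap(DNP)-NH2 plus 2 mM NH2-Gly5-OH added. Buffer: 300 mM Tris pH 7.5, 150 mM NaCl, 5 mM CaCl2, 0.1% CHAPS, 2% DMSO. Ran 30 min at 37°C, HCl-quenched. Reverse-phase HPLC at 355 nm gave substrate-to-product conversion, relative to uninhibited controls.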

Experiment [1] concerns the target T2, Sortase A (Staphylococcus aureus) (UniProt Q9S446).
T2 sequence (whole entry): T1 sequence (Q9S446 whole entry)
As to the kind of experiment: Inhibition of 6-His tagged Staphylococcus aureus recombinant sortase delta N24 expressed in Escherichia coli BL21 (DE3) at 5 mM. The procedure, abridged: (§1)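 His6-SrtAΔN24 (1 μM) was pre-incubated with inhibitor for 30 min at 37°C in 300 mM Tris pH 7.5, 150 mM NaCl, 5 mM CaCl2, 0.1% CHAPS and 2% DMSO. The reaction was started with 2 mM Abz-LPETG-Dap(DNP)-NH2 plus 2 mM NH2-Gly5-OH, run 30 min at 37°C, and quenched with 1.2 M HCl. Substrate and product were separated by reverse-phase HPLC and read at 355 nm. Percent substrate conversion came from peak areas.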

Experiment [2] addresses T2, Sortase A (Staphylococcus aureus). As to the kind of experiment: Inhibition of 6-His tagged Staphylococcus aureus recombinant sortase delta N24 expressed in Escherichia coli BL21 (DE3) at 1 mM. An outline of the steps: as §1

Calls of active or inactive are those of the source. The rule behind the calls is not given here.

A word on the IC50: it is the concentration that inhibits the measured activity by half. Take `CN(C)C(=N)N.O=C(NCCSSCCNC(=O)/C(Cc1ccc(S(=O)(=O)O)c(Br)c1)=N/O)/C(Cc1ccc(O)c(Br)c1)=N/O`: on Sortase A, the IC50 was 48.3 µM. With `C=CS(=O)(=O)[C@H]1C[C@@H](C(=O)OC)N[C@H]1c1ccccc1` (racemic), at Sortase A, the IC50 was 850 µM. In addition, the outcome in experiment [1] was Active. Take `C=CS(=O)(=O)[C@H]1C[C@]2(C(=O)OC)CCC(=O)N2[C@H]1c1ccc(OC)c(OC)c1` (racemic): the IC50 at Sortase A is 2680 µM. On to `C=CS(=O)(=O)[C@H]1C[C@]2(C(=O)OC)CCC(=O)N2[C@H]1c1cccnc1` (racemic), for which, on Sortase A, the IC50 is 2470 µM.

Turning to `C=CS(=O)(=O)[C@H]1C[C@@H](C(=O)OC)N[C@H]1c1cccc(F)c1` (racemic), the IC50 at Sortase A turned out to be 1040 µM. Besides, the outcome in experiment [1] was Active.

For the molecule `C=CS(=O)(=O)[C@H]1C[C@@](CCC(=O)OC)(C(=O)OC)N[C@H]1c1cccnc1` (racemic), the IC50 on Sortase A is 1860 µM. Still for that read-out and setting: the same measure for `C=CS(=O)(=O)[C@H]1C[C@]2(C(=O)OC)CCC(=O)N2[C@H]1c1ccccc1` (racemic): 2200 µM. In the case of `C=CS(=O)(=O)[C@H]1C[C@@H](C(=O)OC)N[C@H]1c1ccccc1F` (racemic), the IC50 on Sortase A came out at 1320 µM. In experiment [1], the result was Active. `C=CS(=O)(=O)[C@H]1C[C@@](CCC(=O)OC)(C(=O)OC)N[C@H]1c1ccc(OC)c(OC)c1` (racemic): the IC50 at Sortase A was over 5000 µM.

Regarding `COC(=O)[C@@H]1C[C@@H](C#N)[C@H](c2cccc(Cl)c2)N1` (racemic), the result in experiment [1] was inactive. On the same count and under the same terms, the same measure for `COC(=O)[C@@H]1C[C@@H](C#N)[C@H](c2cccc(F)c2)N1` (racemic): “inactive”; for `COC(=O)[C@@H]1C[C@@H](C#N)[C@H](c2cccc(F)c2F)N1` (racemic): “inactive”. The term inhibition denotes the drop in the measured response relative to a control, in per cent. `COC(=O)[C@@H]1C[C@@H](C#N)[C@H](c2ccccc2)N1` (racemic): the inhibition in experiment [1] amounted to 20%.

For `COC(=O)[C@@H]1C[C@@H](C#N)[C@H](c2ccccc2F)N1` (racemic), in experiment [1], the inhibition is 20%. Same read-out and setting: for `COC(=O)[C@@H]1C[C@H](C#N)[C@H](c2cccc(Cl)c2)N1` (racemic) the value was 20%. `COC(=O)[C@@H]1C[C@H](C#N)[C@H](c2cccc(F)c2)N1` (racemic): in experiment [1], the outcome was inactive. With `COC(=O)[C@@H]1C[C@H](C#N)[C@H](c2cccc(F)c2F)N1` (racemic), the result in experiment [1] was inactive.

`COC(=O)[C@@H]1C[C@H](C#N)[C@H](c2cccc(F)c2F)N1C` (racemic): in experiment [1], the outcome was inactive.

In the case of `COC(=O)[C@@H]1C[C@H](C#N)[C@H](c2ccccc2)N1` (racemic), the outcome in experiment [1] was inactive. Still for that read-out and setting: for `COC(=O)[C@@H]1C[C@H](C#N)[C@H](c2ccccc2)N1C` (racemic) the value was “inactive”. Consider `COC(=O)[C@@H]1C[C@H](C#N)[C@H](c2ccccc2F)N1` (racemic), for which the inhibition in experiment [1] was determined as 20%. The same measure, in the same setting: for `COC(=O)[C@@H]1C[C@H](C#N)[C@H](c2ccccc2F)N1C` (racemic) the value was 20%. Consider `COC(=O)[C@]1(C)C[C@@H](C#N)[C@H](c2ccc(Cl)cc2)N1` (racemic), for which the outcome in experiment [1] was inactive.

On to `COC(=O)[C@]1(C)C[C@@H](C#N)[C@H](c2ccccc2C)N1` (racemic), for which, in experiment [1], the result was inactive.

In the case of `COC(=O)[C@]1(C)C[C@@H](C#N)[C@H](c2ccccc2Cl)N1` (racemic), the outcome in experiment [1] was inactive. For `COC(=O)[C@]1(C)C[C@H](C#N)[C@H](c2ccc(Cl)cc2)N1` (racemic), in experiment [1], the result was inactive.

For the molecule `COC(=O)[C@]1(C)C[C@H](C#N)[C@H](c2ccccc2C)N1` (racemic), the result in experiment [1] was inactive. On to `COC(=O)[C@]1(C)C[C@H](C#N)[C@H](c2ccccc2C)N1C` (racemic), for which, in experiment [1], the result was inactive. The same measure, in the same setting: for `COC(=O)[C@]1(C)C[C@H](C#N)[C@H](c2ccccc2Cl)N1` (racemic) the value was “inactive”.

As to `COC(=O)[C@]1(C)C[C@H](C#N)[C@H](c2ccccc2Cl)N1C` (racemic), the inhibition in experiment [1] amounted to 20%. With `Cc1cn(C[C@@H]2C[C@H](C#N)[C@H](c3ccccc3)N2C)c(=O)[nH]c1=O` (racemic), the outcome in experiment [1] was inactive. Also, in experiment [2], the inhibition was 6%. Regarding `C=CS(=O)(=O)c1ccccc1` [(ETHENYLSULFONYL)BENZENE], at Sortase A, the IC50 was 736 µM. With `COc1cc(/C=C/C(=O)CC(=O)/C=C/c2ccc(O)c(OC)c2)ccc1O` [CURCUMIN], the IC50 on Sortase A is 37.5 µM.

Turning to `O=c1c(O)c(-c2ccc(O)cc2O)oc2cc(O)cc(O)c12` [MORIN], on Sortase A, the IC50 stood at 37.4 µM.

For the origin of these results see ChEMBL document CHEMBL1153353, “Probing of the cis-5-phenyl proline scaffold as a platform for the synthesis of mechanism-based inhibitors of the Staphylococcus aureus sortase SrtA isoform” (Bioorg Med Chem, 2009).
